# Measured values of several laboratories.
# Target: Carbonic anhydrase 2 (CA2, Homo sapiens, UniProt P00918)
# Effect on: enzyme activity
# Mode: inhibitor
SMILES,assay,Ki [nM]
CC1(C(=O)Nc2nnc(S(N)(=O)=O)s2)CCC1,stopped-flow,29.6
CCOC(=O)N1CCC(=C2c3ccc(Cl)cc3CCc3cccnc32)CC1,absorbance,8270
COc1ccc(NC(=S)N/N=C/c2ccc(N3CCC(O)CC3)cc2)cc1,,603
N#CSCCCCOc1ccc2c(-c3ccccc3)cc(=O)oc2c1,stopped-flow,> 100000
Cc1ccccc1CC(=O)Nc1nnc(S(N)(=O)=O)s1,stopped-flow,25.7
Cc1ccc(CNC(=S)N/N=C/c2ccc(N3CCC(O)CC3)cc2)cc1,,778
O=C(O)COCCN1CCN(C(c2ccccc2)c2ccc(Cl)cc2)CC1 (centres unmarked),absorbance,9590
OC1CCN(c2ccc(/C=N/NC(=S)Nc3ccc(Br)cc3)cc2)CC1,,334
OC(Cn1cncn1)(Cn1cncn1)c1ccc(F)cc1F,absorbance,7910
OC1CCN(c2ccc(/C=N/NC(=S)Nc3ccc(F)cc3)cc2)CC1,,283
NS(=O)(=O)c1nnc(NC(=O)C2CCC3(CCCCC3)CC2)s1,stopped-flow,32.6
CCOCCn1c(C2CCN(CCc3ccc(C(C)(C)C(=O)O)cc3)CC2)nc2ccccc21,absorbance,8440
CC1CCCC(C(=O)Nc2nnc(S(N)(=O)=O)s2)C1 (centres unmarked),stopped-flow,31.5
OC1CCN(c2ccc(/C=N/NC(=S)Nc3ccc(Cl)cc3)cc2)CC1,,401
OCCOCCN1CCN(C(c2ccccc2)c2ccc(Cl)cc2)CC1 (centres unmarked),absorbance,11500
NS(=O)(=O)c1nnc(NC(=O)C(F)CC2CCCCC2)s1 (centres unmarked),stopped-flow,4.9
C[C@H]1c2cccc(O)c2C(=O)C2=C(O)[C@]3(O)C(=O)C(C(N)=O)=C(O)[C@@H](N(C)C)[C@@H]3[C@@H](O)[C@@H]21,absorbance,8970
CC(C)CNC(=S)N/N=C/c1ccc(N2CCC(O)CC2)cc1,,716
CC1CCC(CC(=O)Nc2nnc(S(N)(=O)=O)s2)CC1 (centres unmarked),stopped-flow,22.3
N#CSCc1cc(=O)oc2cc(O)ccc12,stopped-flow,> 100000
